Measured values published in ChEMBL document CHEMBL1250477, “Reverse engineering truncations of an antimicrobial peptide dimer to identify the origins of potency and broad spectrum of action” (J Med Chem, 2010).
Values after ≈ are worked out from the molar mass of the structure shown. Active and inactive are the calls of the source. No cut-off for these calls is given here.

Key:
Escherichia coli [1] = assay: Antibacterial activity against Escherichia coli ML35p after 18 hrs; format: functional
Method in brief: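 Broth microdilution, modified MIC method for cationic peptides. Overnight culture diluted in Mueller Hinton broth to 10⁵ CFU/mL; peptide added from 10× stock in 0.2% BSA/0.01% acetic acid. MIC = lowest concentration inhibiting measurable growth. Triplicates, repeated at least twice.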

Staphylococcus aureus [2] = assay: Ratio of MBC to MIC for vancomycin/methicillin-resistant Staphylococcus aureus ATCC 700699; format: functional
Method in brief: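 For MBC, 100 μL from each clear well was plated on MH agar in triplicate and incubated for 18 h. MBC = lowest concentration preventing growth of 99.9% of bacteria. The ratio is MBC divided by MIC. Two independent experiments.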

Escherichia coli [3] = assay: Antibacterial activity against Escherichia coli ML35p assessed as reduction of colony forming units at 4 times MIC concentration after 5 mins; format: functional; parameters: scale not given: the % may be the effect or the level left
Method in brief: (§1)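 Time-kill: overnight culture diluted in MH broth to 10⁵ CFU/mL. 1 mL exposed to peptide at 4× MIC, or water as control, at 37 °C, 200 rpm. At time points, aliquots diluted and plated on MH agar. Colonies counted after 20 h at 37 °C. Time to ~95% kill estimated.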

Escherichia coli [4] = assay: Ratio of MBC to MIC for Escherichia coli ML35p; format: functional
Method in brief: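 MBC per CLSI: 100 μL from each clear MIC well plated on MH agar in triplicate, 18 h incubation; MBC = lowest concentration preventing growth of 99.9% of bacteria. Ratio taken as MBC/MIC. Two independent experiments in triplicate.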

Staphylococcus aureus [5] = assay: Antibacterial activity against vancomycin/methicillin-resistant Staphylococcus aureus ATCC 700699 after 18 hrs; format: functional; details: ATCC 700699, 18 h
Method in brief: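 Modified broth microdilution for cationic peptides. Overnight cells were diluted in Mueller Hinton broth to 10⁵ CFU/mL, and peptide was added from a 10× stock in 0.2% BSA/0.01% acetic acid. MIC = lowest concentration inhibiting measurable growth. Triplicates, repeated at least twice.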

Escherichia coli [6] = assay: Induction of morphological changes in Escherichia coli ML35p assessed as thin filamentous phenotype at MIC concentration after 18 hrs using propidium iodide/Syto9 staining by microscopic analysis; format: functional, organism-based
Method in brief: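 Incubated overnight (18 h) with peptide at its MIC, 37 °C, 200 rpm. Stained 15 min with PI (2.7 μM) and Syto 9 (6 μM), smeared, heat-fixed and imaged under Syto and PI filters. Untreated cells as control.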

Escherichia coli [7] = assay: Antibacterial activity against Escherichia coli ML35p assessed as reduction of colony forming units at 4 times MIC concentration after 20 mins; format: functional; parameters: scale not given: the % may be the effect or the level left; method in brief: as §1
Escherichia coli [8] = assay: Antibacterial activity against Escherichia coli ML35p assessed as reduction of colony forming units at 4 times MIC concentration after 40 mins; format: functional; parameters: scale not given: the % may be the effect or the level left; method in brief: as §1
Escherichia coli [9] = assay: Drug uptake in Escherichia coli ML35p inner membrane assessed as lag time at 10 uM; format: ADME, organism-based; details: in vivo
Method in brief: (§2)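 PI uptake: mid-log cells washed and resuspended in 5 mM glucose/5 mM HEPES pH 7.2. Peptide added to 10 μM final, with 2.7 μM propidium iodide. Fluorescence (ex 535 nm, em 617 nm) followed for 10 min; lag before rise read from trace.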

Escherichia coli [10] = assay: Drug uptake in Escherichia coli ML35p inner membrane assessed as time required to permeabilize to inner membrane at 10 uM; format: ADME, organism-based; details: in vivo; method in brief: as §2
Escherichia coli [11] = assay: Drug uptake in Escherichia coli ML35p outer membrane assessed as time required to permeabilize to outer membrane at 10 uM; format: ADME, organism-based; details: in vivo
Method in brief: (§3)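 NPN uptake: mid-log cells washed and resuspended in 5 mM glucose/5 mM HEPES pH 7.2. Peptide added to 10 μM final, with 10 μM NPN. Fluorescence (ex 350 nm, em 420 nm) monitored for 10 min.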

Escherichia coli [12] = assay: Drug uptake in Escherichia coli ML35p inner membrane assessed as increase in fluorescence of propidium iodide at 10 uM measured for 10 mins; format: ADME, organism-based; details: in vivo; method in brief: as §2
Escherichia coli [13] = assay: Drug uptake in Escherichia coli ML35p outer membrane assessed as increase in fluorescence of N-phenylnaphthylamine at 10 uM measured for 10 mins; format: ADME, organism-based; details: in vivo; method in brief: as §3

`CC(=O)NCC(=O)N/C(=C/c1ccccc1)C(=O)N[C@@H](CCCNC(=N)N)C(=O)N[C@@H](CCCCN)C(=O)N/C(=C/c1ccccc1)C(=O)N[C@@H](Cc1c[nH]cn1)C(=O)N[C@@H](CCCCN)C(=O)N/C(=C\c1ccccc1)C(=O)N[C@@H](Cc1c[nH]c2ccccc12)C(=O)N[C@@H](C)C(=O)NCCCC[C@H](NC(=O)[C@H](C)NC(=O)[C@H](Cc1c[nH]c2ccccc12)NC(=O)/C(=C\c1ccccc1)NC(=O)[C@H](CCCCN)NC(=O)[C@H](Cc1c[nH]cn1)NC(=O)/C(=C\c1ccccc1)NC(=O)[C@H](CCCCN)NC(=O)[C@H](CCCNC(=N)N)NC(=O)/C(=C\c1ccccc1)NC(=O)CNC(C)=O)C(N)=O` [listing 1 of 2 here] was tested, and the MBC (Escherichia coli [1]) was 5 µM (≈ 14.1 µg/mL), the MIC (Escherichia coli [1]) was 2.5 µM (≈ 7.07 µg/mL) and the Ratio (Staphylococcus aureus [2]) was 1.5. For the same molecule, the Activity (Escherichia coli [3]) was 96%, the Ratio (Escherichia coli [4]) was 2 and the MBC (Staphylococcus aureus [5]) was 7.5 µM (≈ 21.2 µg/mL). For the same molecule, the MIC (Staphylococcus aureus [5]) was 5 µM (≈ 14.1 µg/mL).
In the case of `CC(=O)NCC(=O)N[C@@H](CCCNC(=N)N)C(=O)N[C@H](CCCCN)C(=O)N/C(=C/c1ccccc1)C(=O)N[C@@H](Cc1c[nH]cn1)C(=O)N[C@H](CCCCN)C(=O)N/C(=C\c1ccccc1)C(=O)N[C@@H](Cc1c[nH]c2ccccc12)C(=O)N[C@@H](C)C(=O)NCCCC[C@@H](NC(=O)[C@H](C)NC(=O)[C@H](Cc1c[nH]c2ccccc12)NC(=O)/C(=C\c1ccccc1)NC(=O)[C@@H](CCCCN)NC(=O)[C@H](Cc1c[nH]cn1)NC(=O)/C(=C\c1ccccc1)NC(=O)[C@@H](CCCCN)NC(=O)[C@@H](CCCNC(=N)N)NC(=O)CNC(C)=O)C(N)=O`, the Activity (Escherichia coli [6]) is reported as “Active”.
With `CC(=O)NCC(=O)N[C@H](CCCCN)C(=O)N/C(=C/c1ccccc1)C(=O)N[C@@H](Cc1c[nH]cn1)C(=O)N[C@H](CCCCN)C(=O)N/C(=C\c1ccccc1)C(=O)N[C@@H](Cc1c[nH]c2ccccc12)C(=O)N[C@@H](C)C(=O)NCCCC[C@@H](NC(=O)[C@H](C)NC(=O)[C@H](Cc1c[nH]c2ccccc12)NC(=O)/C(=C\c1ccccc1)NC(=O)[C@@H](CCCCN)NC(=O)[C@H](Cc1c[nH]cn1)NC(=O)/C(=C\c1ccccc1)NC(=O)[C@@H](CCCCN)NC(=O)CNC(C)=O)C(N)=O` the Activity (Escherichia coli [6]) was “Active”.
In the case of `CC(=O)NCC(=O)N[C@H](CCCCN)C(=O)N/C(=C\c1ccccc1)C(=O)N[C@@H](Cc1c[nH]c2ccccc12)C(=O)N[C@@H](C)C(=O)NCCCC[C@@H](NC(=O)[C@H](C)NC(=O)[C@H](Cc1c[nH]c2ccccc12)NC(=O)/C(=C\c1ccccc1)NC(=O)[C@@H](CCCCN)NC(=O)CNC(C)=O)C(N)=O` [PEPTIDE A], the MIC (Escherichia coli [1]) is reported as > 100 µM and the MIC (Staphylococcus aureus [5]) is reported as > 100 µM.
For `CC(=O)NCC(=O)N[C@@H](CCCNC(=N)N)C(=O)N[C@@H](CCCCN)C(=O)N/C(=C/c1ccccc1)C(=O)N[C@@H](Cc1c[nH]cn1)C(=O)N[C@@H](CCCCN)C(=O)N/C(=C\c1ccccc1)C(=O)N[C@@H](Cc1c[nH]c2ccccc12)C(=O)N[C@@H](C)C(=O)NCCCC[C@H](NC(=O)[C@H](C)NC(=O)[C@H](Cc1c[nH]c2ccccc12)NC(=O)/C(=C\c1ccccc1)NC(=O)[C@H](CCCCN)NC(=O)[C@H](Cc1c[nH]cn1)NC(=O)/C(=C\c1ccccc1)NC(=O)[C@H](CCCCN)NC(=O)[C@H](CCCNC(=N)N)NC(=O)CNC(C)=O)C(N)=O` [listing 1 of 2 here], the MBC (Escherichia coli [1]) was 10 µM (≈ 25.4 µg/mL), the MIC (Escherichia coli [1]) was 5 µM (≈ 12.7 µg/mL) and the Activity (Escherichia coli [3]) was 50%. The Ratio (Escherichia coli [4]) was 2, the Activity (Escherichia coli [7]) was 95% and the MIC (Staphylococcus aureus [5]) was > 100 µM.
In the case of `CC(=O)NCC(=O)N[C@@H](CCCCN)C(=O)N/C(=C/c1ccccc1)C(=O)N[C@@H](Cc1c[nH]cn1)C(=O)N[C@@H](CCCCN)C(=O)N/C(=C\c1ccccc1)C(=O)N[C@@H](Cc1c[nH]c2ccccc12)C(=O)N[C@@H](C)C(=O)NCCCC[C@H](NC(=O)[C@H](C)NC(=O)[C@H](Cc1c[nH]c2ccccc12)NC(=O)/C(=C\c1ccccc1)NC(=O)[C@H](CCCCN)NC(=O)[C@H](Cc1c[nH]cn1)NC(=O)/C(=C\c1ccccc1)NC(=O)[C@H](CCCCN)NC(=O)CNC(C)=O)C(N)=O` [listing 1 of 2 here], the MBC (Escherichia coli [1]) is reported as 15 µM (≈ 33.4 µg/mL), the MIC (Escherichia coli [1]) is reported as 10 µM (≈ 22.3 µg/mL) and the Activity (Escherichia coli [8]) is reported as 95%. The Activity (Escherichia coli [3]) was 50%, the Ratio (Escherichia coli [4]) was 1.5 and the MIC (Staphylococcus aureus [5]) was > 100 µM.
`CC(=O)NCC(=O)N/C(=C/c1ccccc1)C(=O)N[C@@H](CCCNC(=N)N)C(=O)N[C@@H](CCCCN)C(=O)N/C(=C/c1ccccc1)C(=O)N[C@@H](Cc1c[nH]cn1)C(=O)N[C@@H](CCCCN)C(=O)N/C(=C\c1ccccc1)C(=O)N[C@@H](Cc1c[nH]c2ccccc12)C(=O)N[C@@H](C)C(=O)NCCCC[C@H](NC(=O)[C@H](C)NC(=O)[C@H](Cc1c[nH]c2ccccc12)NC(=O)/C(=C\c1ccccc1)NC(=O)[C@H](CCCCN)NC(=O)[C@H](Cc1c[nH]cn1)NC(=O)/C(=C\c1ccccc1)NC(=O)[C@H](CCCCN)NC(=O)[C@H](CCCNC(=N)N)NC(=O)/C(=C\c1ccccc1)NC(=O)CNC(C)=O)C(N)=O` [listing 2 of 2 here] gave a Time (Escherichia coli [9]) of 2.5 min, a Time (Escherichia coli [10]) of 230 s and a Time (Escherichia coli [11]) of 150 s. The Drug uptake (Escherichia coli [12]) was “Active” and the Drug uptake (Escherichia coli [13]) was “Active”.
With `CC(=O)NCC(=O)N[C@@H](Cc1c[nH]cn1)C(=O)N[C@H](CCCCN)C(=O)N/C(=C\c1ccccc1)C(=O)N[C@@H](Cc1c[nH]c2ccccc12)C(=O)N[C@@H](C)C(=O)NCCCC[C@@H](NC(=O)[C@H](C)NC(=O)[C@H](Cc1c[nH]c2ccccc12)NC(=O)/C(=C\c1ccccc1)NC(=O)[C@@H](CCCCN)NC(=O)[C@H](Cc1c[nH]cn1)NC(=O)CNC(C)=O)C(N)=O` the MIC (Escherichia coli [1]) was > 100 µM and the MIC (Staphylococcus aureus [5]) was > 100 µM.
In the case of `CC(=O)NCC(=O)N[C@@H](CCCNC(=N)N)C(=O)N[C@@H](CCCCN)C(=O)N/C(=C/c1ccccc1)C(=O)N[C@@H](Cc1c[nH]cn1)C(=O)N[C@@H](CCCCN)C(=O)N/C(=C\c1ccccc1)C(=O)N[C@@H](Cc1c[nH]c2ccccc12)C(=O)N[C@@H](C)C(=O)NCCCC[C@H](NC(=O)[C@H](C)NC(=O)[C@H](Cc1c[nH]c2ccccc12)NC(=O)/C(=C\c1ccccc1)NC(=O)[C@H](CCCCN)NC(=O)[C@H](Cc1c[nH]cn1)NC(=O)/C(=C\c1ccccc1)NC(=O)[C@H](CCCCN)NC(=O)[C@H](CCCNC(=N)N)NC(=O)CNC(C)=O)C(N)=O` [listing 2 of 2 here], the Drug uptake (Escherichia coli [12]) is reported as “Not Active” and the Drug uptake (Escherichia coli [13]) is reported as “Active”.
`CC(=O)NCC(=O)N/C(=C/c1ccccc1)C(=O)N[C@@H](CCCNC(=N)N)C(=O)N[C@H](CCCCN)C(=O)N/C(=C/c1ccccc1)C(=O)N[C@@H](Cc1c[nH]cn1)C(=O)N[C@H](CCCCN)C(=O)N/C(=C\c1ccccc1)C(=O)N[C@@H](Cc1c[nH]c2ccccc12)C(=O)N[C@@H](C)C(=O)NCCCC[C@@H](NC(=O)[C@H](C)NC(=O)[C@H](Cc1c[nH]c2ccccc12)NC(=O)/C(=C\c1ccccc1)NC(=O)[C@@H](CCCCN)NC(=O)[C@H](Cc1c[nH]cn1)NC(=O)/C(=C\c1ccccc1)NC(=O)[C@@H](CCCCN)NC(=O)[C@@H](CCCNC(=N)N)NC(=O)/C(=C\c1ccccc1)NC(=O)CNC(C)=O)C(N)=O` was tested, and the Activity (Escherichia coli [6]) was “Active”.
For `CC(=O)NCC(=O)N[C@@H](CCCCN)C(=O)N/C(=C/c1ccccc1)C(=O)N[C@@H](Cc1c[nH]cn1)C(=O)N[C@@H](CCCCN)C(=O)N/C(=C\c1ccccc1)C(=O)N[C@@H](Cc1c[nH]c2ccccc12)C(=O)N[C@@H](C)C(=O)NCCCC[C@H](NC(=O)[C@H](C)NC(=O)[C@H](Cc1c[nH]c2ccccc12)NC(=O)/C(=C\c1ccccc1)NC(=O)[C@H](CCCCN)NC(=O)[C@H](Cc1c[nH]cn1)NC(=O)/C(=C\c1ccccc1)NC(=O)[C@H](CCCCN)NC(=O)CNC(C)=O)C(N)=O` [listing 2 of 2 here], the Drug uptake (Escherichia coli [12]) was “Not Active” and the Drug uptake (Escherichia coli [13]) was “Active”.
